From ChEMBL document CHEMBL3804820, “2-hydroxyisoquinoline-1,3(2H,4H)-diones (HIDs) as human immunodeficiency virus type 1 integrase inhibitors: Influence of the alkylcarboxamide substitution of position 4” (Eur J Med Chem, 2016) come the findings set out here.

Series [1] deals with MDCK-II. Nature of the series: Inhibition of human P-gp expressed in MDCK2-MDR1 cells assessed as reduction in calcien-AM efflux at 1 uM incubated for 20 mins by fluorimetry relative to control. Format: cell-based. Summed up:
(§1)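 P-gp efflux inhibition in MDR1-MDCKII cells with calcein AM substrate, tested up to 100.0 µM. Read as percentage inhibition of control.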

Series [2] is described as follows: Cytotoxicity against human HepG2 cells assessed as reduction in mitochondrial membrane potential at 30 uM after 72 hrs by fluorescent image analysis relative to untreated control. The format is cell-based. The settings on record: read-out: INH. Summed up: (§2)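 Contract in vitro cytotoxicity panel covering cell number, intracellular free calcium, nuclear size, membrane permeability and mitochondrial membrane potential. Compounds tested at 1.0, 30.0 and 100.0 µM; values are percentage change versus untreated control, and IC50 where derived.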

A short description of series [3]: Cytotoxicity against human HepG2 cells assessed as reduction in mitochondrial membrane potential at 100 uM after 72 hrs by fluorescent image analysis relative to untreated control. The format is cell-based. The settings on record: read-out: INH. Summed up:
as §2

Series [4] in a line: Cytotoxicity against human HepG2 cells assessed as reduction in nuclear size at 1 uM after 72 hrs by fluorescent image analysis relative to untreated control. Format: cell-based. The settings on record: read-out: INH. Summed up:
as §2

The target of series [5] is CYP2D6 (Homo sapiens, UniProt P10635). Nature of the series: Inhibition of human recombinant CYP2D6 using MFC as substrate at 10 uM incubated for 40 mins by fluorimetry relative to control. Format: ADME. The settings on record: recombinant CYP2D6, probe MFC. Summed up:
(§3)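 Recombinant CYP isoforms, each with its fluorogenic substrate: CYP1A2 and CYP2C19 with CEC, CYP2C9 and CYP2D6 with MFC, CYP3A4 with BFC. Read as percentage inhibition of control, standard contract assays.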

For series [6], the system named is HepG2. The series is described as follows: Cytotoxicity against human HepG2 cells assessed as increase in membrane permeability at 1 uM after 72 hrs by fluorescent image analysis relative to untreated control. Format: cell-based. The settings on record: hepg2, 72 h.
A short description of series [7]: Cytotoxicity against human HepG2 cells assessed as reduction in cell number at 1 uM after 72 hrs by fluorescent image analysis relative to untreated control. Format: cell-based. As to conditions: read-out: INH. The method in brief: as §2
For series [8], the target named is T1, Human immunodeficiency virus type 1 integrase (Human immunodeficiency virus 1, UniProt Q7ZJM1). Nature of the series: Inhibition of HIV1 integrase using 3'-biotin-labelled and 5'-digoxigenin-labelled oligonucleotide substrate incubated for 1 hr by ELISA. Summed up: (§4)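 ELISA with a 3'-biotin oligo and a 5'-digoxigenin partner oligo. Overall assay uses the full complementary oligo; strand transfer uses a precleaved oligo lacking the 3'-GT. Integrase at 160 nM final, annealed oligos 7 nM, in 10 mM MgCl2, 5 mM DTT, 20 mM HEPES pH 7.5, 0.5% PEG, 15% DMSO. Run 1 h at 37 °C, products denatured with NaOH, detected on avidin plates.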
(In general: In an ELISA, binding on a coated surface is turned into a signal by an enzyme label.)

In series [9] the test system is MDCK-II. The series is described as follows: Inhibition of human P-gp expressed in MDCK2-MDR1 cells assessed as reduction in calcien-AM efflux at 100 uM incubated for 20 mins by fluorimetry relative to control. The format is cell-based. Summed up: as §1
Series [10] has as its target T1, Human immunodeficiency virus type 1 integrase. The series is described as follows: Inhibition of HIV1 integrase 3'-processing activity using 5'-ACTGCTAGAGATTTTCCACACTGACTAAAAGGGTC-[biotin]3' as substrate incubated for 1 hr by ELISA.
Series [11] can be described thus: Partition coefficient , log D of the compound in n-octanol/PBS at pH 7.4. The format is physicochemical. The method in brief: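 Log D measured by n-octanol/PBS partition at pH 7.4, in a standard contract assay.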
Series [12] concerns the target T1, Human immunodeficiency virus type 1 integrase. Nature of the series: Inhibition of HIV1 integrase strand transfer activity using 5'[digoxigenin]-GACCCTTTTAGTCAGTGTGGAAAATCTCTAGCA-3' as substrate incubated for 1 hr by ELISA. Summed up:
as §4

The subject of series [13] is HepG2. Nature of the series: Cytotoxicity against human HepG2 cells assessed as increase in intracellular free calcium level at 100 uM after 72 hrs by fluorescent image analysis relative to untreated control. The format is cell-based. The settings on record: hepg2, 72 h. The method in brief: as §2
Series [14] can be described thus: Cytotoxicity against human HepG2 cells assessed as reduction in nuclear size at 30 uM after 72 hrs by fluorescent image analysis relative to untreated control. Format: cell-based. The settings on record: read-out: INH. The method in brief:
as §2

For series [15], the target named is CYP2C9 (Homo sapiens, UniProt P11712). The series is described as follows: Inhibition of human recombinant CYP2C9 using MFC as substrate at 10 uM incubated for 40 mins by fluorimetry relative to control. The format is ADME. The settings on record: recombinant CYP2C9, probe MFC. Summed up: as §3
Series [16] can be described thus: Aqueous solubility in PBS at pH 7.4. Format: physicochemical. The method in brief: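 Aqueous solubility measured in PBS, pH 7.4, in a standard contract assay.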
Series [17] deals with Human immunodeficiency virus 1. The series is described as follows: Selectivity ratio of EC50 for raltegravir resistant HIV1 harboring integrase N155H mutant infected in human MT4 cells to EC50 for wild type HIV1 3B infected in human MT4 cells. The format is functional. The method in brief:
(§5)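 MT-4/MTT cytopathic-effect assay in human MT-4 lymphocytes. Cells were infected with 100–300 CCID50 of each virus stock in the presence of 5-fold serial drug dilutions. The HIV-1 IIIB wild-type stock was titrated on MT-4 cells. Viability was read spectrophotometrically as formazan from MTT reduction. EC50 is the concentration giving 50% protection against CPE for each strain. Fold-change is mutant-strain EC50 relative to wild-type EC50.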

A short description of series [18]: Plasma protein binding in human assessed as drug recovery at 10 uM incubated for 4 hrs by equilibrium dialysis method. Format: ADME, cell-free. The settings on record: read-out: Drug recovery. Summed up: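 Human plasma protein binding, given as percent bound and percent recovery, in a standard contract assay.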
For series [19], the system named is HepG2. The series is described as follows: Cytotoxicity against human HepG2 cells assessed as increase in membrane permeability at 30 uM after 72 hrs by fluorescent image analysis relative to untreated control. The settings on record: hepg2, 72 h. The format is cell-based.
Series [20] addresses hERG (KCNH2) (Homo sapiens, UniProt Q12809). Nature of the series: in vitro. As to conditions: CHO-K1 cells expressing human ERG.
The test system of series [21] is Human immunodeficiency virus 1. The series is described as follows: Selectivity ratio of EC50 for raltegravir resistant HIV1 harboring integrase Q148H mutant infected in human MT4 cells to EC50 for wild type HIV1 3B infected in human MT4 cells. Format: functional. Summed up: as §5

Each structure is given as a SMILES string. Values after ≈ are worked out from the molar mass of the structure shown.

T1 sequence (Q7ZJM1 whole entry): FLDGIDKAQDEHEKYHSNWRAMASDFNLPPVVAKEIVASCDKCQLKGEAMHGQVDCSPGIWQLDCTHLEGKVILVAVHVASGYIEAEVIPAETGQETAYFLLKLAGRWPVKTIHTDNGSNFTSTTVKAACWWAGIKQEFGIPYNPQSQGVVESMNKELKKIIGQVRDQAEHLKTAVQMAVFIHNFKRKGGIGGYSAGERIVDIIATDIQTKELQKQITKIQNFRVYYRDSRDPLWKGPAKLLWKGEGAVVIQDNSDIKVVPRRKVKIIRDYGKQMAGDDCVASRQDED
Chain of hERG (KCNH2) (Q12809 whole entry): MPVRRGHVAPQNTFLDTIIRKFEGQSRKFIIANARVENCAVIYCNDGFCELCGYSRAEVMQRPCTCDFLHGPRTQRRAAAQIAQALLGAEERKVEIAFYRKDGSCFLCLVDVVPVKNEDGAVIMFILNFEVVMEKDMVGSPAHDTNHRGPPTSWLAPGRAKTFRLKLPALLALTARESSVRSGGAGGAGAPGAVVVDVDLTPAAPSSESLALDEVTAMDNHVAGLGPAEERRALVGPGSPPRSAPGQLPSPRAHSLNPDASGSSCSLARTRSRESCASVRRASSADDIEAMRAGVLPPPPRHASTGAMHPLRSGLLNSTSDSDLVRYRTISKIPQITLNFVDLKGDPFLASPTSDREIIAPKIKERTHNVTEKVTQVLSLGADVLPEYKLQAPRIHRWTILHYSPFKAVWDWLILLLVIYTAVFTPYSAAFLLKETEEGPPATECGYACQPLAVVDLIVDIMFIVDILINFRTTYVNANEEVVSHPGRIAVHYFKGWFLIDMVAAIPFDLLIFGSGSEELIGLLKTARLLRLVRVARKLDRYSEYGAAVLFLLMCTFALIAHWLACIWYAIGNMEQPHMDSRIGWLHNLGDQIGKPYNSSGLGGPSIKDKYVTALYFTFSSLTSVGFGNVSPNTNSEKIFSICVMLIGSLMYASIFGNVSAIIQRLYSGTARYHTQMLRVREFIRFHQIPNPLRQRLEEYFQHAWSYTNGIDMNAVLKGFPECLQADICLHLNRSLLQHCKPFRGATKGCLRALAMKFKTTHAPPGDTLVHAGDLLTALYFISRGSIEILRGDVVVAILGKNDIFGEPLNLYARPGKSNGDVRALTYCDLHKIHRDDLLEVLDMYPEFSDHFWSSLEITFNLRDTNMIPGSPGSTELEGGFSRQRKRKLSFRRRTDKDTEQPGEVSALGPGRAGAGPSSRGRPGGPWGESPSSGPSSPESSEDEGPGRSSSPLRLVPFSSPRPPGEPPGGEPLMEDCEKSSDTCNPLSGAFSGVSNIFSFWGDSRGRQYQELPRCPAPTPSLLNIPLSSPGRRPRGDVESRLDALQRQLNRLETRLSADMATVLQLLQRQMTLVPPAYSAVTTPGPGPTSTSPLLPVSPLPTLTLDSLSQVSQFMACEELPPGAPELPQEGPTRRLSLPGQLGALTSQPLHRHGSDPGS
Chain of CYP2D6 (P10635 whole entry, canonical isoform): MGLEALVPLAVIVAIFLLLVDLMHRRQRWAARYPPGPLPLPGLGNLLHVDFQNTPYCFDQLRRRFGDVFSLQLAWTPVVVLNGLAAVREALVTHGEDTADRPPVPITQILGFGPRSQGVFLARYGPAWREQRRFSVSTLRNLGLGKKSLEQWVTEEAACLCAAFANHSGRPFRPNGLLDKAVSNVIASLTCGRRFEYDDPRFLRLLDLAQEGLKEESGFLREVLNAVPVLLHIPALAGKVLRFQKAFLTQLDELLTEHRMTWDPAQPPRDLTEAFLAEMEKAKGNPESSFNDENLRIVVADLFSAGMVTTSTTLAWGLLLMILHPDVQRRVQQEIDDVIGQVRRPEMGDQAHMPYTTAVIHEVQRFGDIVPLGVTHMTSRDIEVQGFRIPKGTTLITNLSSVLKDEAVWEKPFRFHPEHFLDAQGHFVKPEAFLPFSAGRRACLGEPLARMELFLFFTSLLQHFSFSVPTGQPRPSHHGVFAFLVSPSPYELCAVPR
Chain of CYP2C9 (P11712 whole entry): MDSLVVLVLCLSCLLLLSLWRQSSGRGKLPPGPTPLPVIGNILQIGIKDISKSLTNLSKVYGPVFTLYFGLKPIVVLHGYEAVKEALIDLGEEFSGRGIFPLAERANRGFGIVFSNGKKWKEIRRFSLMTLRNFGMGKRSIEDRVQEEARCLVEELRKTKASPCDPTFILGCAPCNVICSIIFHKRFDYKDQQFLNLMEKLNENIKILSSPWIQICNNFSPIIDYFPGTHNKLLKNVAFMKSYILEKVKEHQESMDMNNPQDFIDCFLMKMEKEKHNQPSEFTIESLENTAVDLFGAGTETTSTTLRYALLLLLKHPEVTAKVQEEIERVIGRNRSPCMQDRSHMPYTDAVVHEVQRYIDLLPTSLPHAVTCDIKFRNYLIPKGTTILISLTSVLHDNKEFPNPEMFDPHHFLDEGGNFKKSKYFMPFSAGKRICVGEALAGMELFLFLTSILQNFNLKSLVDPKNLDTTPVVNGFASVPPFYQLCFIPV

As a reminder, the inhibition is the change of the read-out against control, counted positive when it falls. Usually IC50 stands for the concentration that inhibits the measured activity by half. Higher therefore signals weaker potency. For orientation: logD means lipophilicity at a set pH, counting ionised and neutral species. As usually defined, the solubility is how much of the substance goes into solution per volume. Low values mean little dissolved substance, high ones much dissolved substance. In the case of `CCCCCCNC(=O)C1C(=O)N(O)C(=O)c2ccccc21` (stereo unspecified), the inhibition in series [1] is -5.5%; in series [9], 5.3%. Moreover, the cytotoxicity at 72 h, 30 µM in series [2] amounted to 5.1%; in series [14] it was 12.1%. Further, in series [3], the cytotoxicity at 72 h, 100 µM came to 33.9%. In addition, the cytotoxicity at 72 h, 1 µM in series [4] was -7%; in series [7], -10%. Besides, the inhibition at 40 min, 10 µM stood at 24.6% in series [5] and 25.3% in series [15]. Also, the figures for the Activity in series [6], in series [13] and in [19] were 0.1%, 32.3% and 7%, respectively. Moreover, the IC50 in [8] is 85 nM; in [10], 510 nM; in series [12], 195 nM. The same compound returned a logD in [11] of 1.26. The solubility in [16] was 160 µM (≈ 48.8 µg/mL). Besides, the “Ratio EC50” value in series [17] and in series [21] was 1 throughout. Further, the recovery at 4 h, 10 µM in series [18] is 93.2%. The inhibition at 5 min, 10 µM in [20] is 19.4%.
